Measurements published in ChEMBL document CHEMBL1671808, “Brassinin oxidase mediated transformation of the phytoalexin brassinin: structure of the elusive co-product, deuterium isotope effect and stereoselectivity” (2011).
“And” between values parts separate entries of the source, which are not always exact repeats. Equal entries are not always repeated. One block for each compound: values may come before it. The source made the active and inactive calls. The rule behind the calls is not given here.

Legend:
Plenodomus lingam [1] = assay: Activity of Leptosphaeria maculans BoLm in presence of EDC reagent relative to control
In short: (§1)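 Purified BOLm was treated with the carboxyl-specific reagent (WRK or EDC, 5–50 mM) in 100 mM MES pH 6.0 at 20 °C. Aliquots taken at time intervals were assayed for residual activity in the standard brassinin/PMS HPLC assay. Activity is given as a percentage of untreated enzyme. For WRK, kobs came from ln residual activity versus time, and K_I and k2 from 1/kobs versus 1/[WRK].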

Plenodomus lingam [2] = assay: Activity of Leptosphaeria maculans BoLm in presence of IAA reagent relative to control
In short: (§2)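 Purified BOLm was incubated in a reaction buffer with each modifier: BUT 10 mM, EAM 2.5 mM, NAI 2.5 mM or DEPC 2.5 mM in 100 mM phosphate pH 7.5; IAA 2.5 mM in 100 mM MES pH 6.0; PMSF 2.5 mM in 100 mM phosphate pH 8.1. Residual activity was then read in the standard brassinin/PMS HPLC assay. Result is specific activity as a percentage of untreated enzyme.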

Plenodomus lingam [3] = assay: Activity of Leptosphaeria maculans BoLm in presence of EAM reagent relative to control; in short: as §2
Plenodomus lingam [4] = assay: Activity of Leptosphaeria maculans BoLm in presence of DEPC reagent relative to control; in short: as §2
Plenodomus lingam [5] = assay: Activity of Leptosphaeria maculans BoLm relative to Brassinin; details: tested as the 2H-labelled form
Plenodomus lingam [6] = assay: Ratio of kcat to Km for Leptosphaeria maculans BoLm
In short: (§3)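 BOLm purified from 3-phenylindole-induced L. maculans BJ-125 liquid cultures. Assay buffer: 20 mM DEA pH 8.2, 1.0 mM DTT, 0.1% Triton X-100, with 1.0 mM PMS as electron acceptor, which is saturating. Substrate was varied over 0.05–1.0 mM for brassinin or 0.05–2.8 mM for the carbamate. Reactions ran 20 min at 20 °C and were stopped and extracted with EtOAc. Indole-3-carboxaldehyde was quantified by HPLC-DAD against calibration curves. kcat and Km were taken from saturation curves. Four independent experiments.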

Plenodomus lingam [7] = assay: Activity of Leptosphaeria maculans BoLm in presence of WRK reagent relative to control; in short: as §1
Plenodomus lingam [8] = assay: Activity of Leptosphaeria maculans BoLm in presence of PMSF reagent relative to control; in short: as §2
Plenodomus lingam [9] = assay: Activity of Leptosphaeria maculans BoLm in presence of NAI reagent relative to control; in short: as §2
Plenodomus lingam [10] = assay: Activity of Leptosphaeria maculans BoLm at 0.05 to 1.0 mM; in short: as §3
Plenodomus lingam [11] = assay: Activity of Leptosphaeria maculans BoLm in presence of BUT reagent relative to control; in short: as §2
Plenodomus lingam [12] = assay: Activity of Leptosphaeria maculans BoLm in presence of H218O relative to Brassinin; details: tested as the 2H-labelled form
Plenodomus lingam [13] = assay: Activity of Leptosphaeria maculans BoLm; in short: as §3
Plenodomus lingam [14] = assay: Selectivity ratio of compound to dideuterated brassinin for Leptosphaeria maculans BoLm activity
In short: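 Kinetic isotope effect = (kcat/Km)H / (kcat/Km)D. Purified BOLm at pH 8.2 with saturating PMS (1.0 mM), 20 °C, 20 min. Substrate was varied over 0.05–1.0 mM (brassinin series) or 0.05–2.8 mM (carbamate series), comparing natural-abundance and deuterated substrates. Product was quantified by HPLC. Four independent experiments.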

Plenodomus lingam [15] = assay: Inhibition of Leptosphaeria maculans BoLm assessed as conversion of brassinin to indole-3-carboxaldehyde at 0.60 mM
In short: (§4)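 Initial-velocity assays with purified BOLm: product added at fixed 0.30 or 0.60 mM, brassinin varied 0.05–0.30 mM at saturating PMS (1 mM); also PMS varied […] with brassinin fixed at 0.05, 0.10 or 0.15 mM; standard DEA pH 8.2 assay, HPLC quantitation.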

Plenodomus lingam [16] = assay: Antifungal activity against Leptosphaeria maculans isolate BJ 125 assessed as growth inhibition at 0.50 mM relative to control; assay type: functional; set-up: scale not given: the % may be the effect or the level left
In short: (§5)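 Mycelial growth inhibition of L. maculans isolate BJ 125 tested at 0.50, 0.25 and 0.12 mM; growth compared with control cultures grown without compound under otherwise identical conditions.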

Plenodomus lingam [17] = assay: Antifungal activity against Leptosphaeria maculans isolate BJ 125 assessed as growth inhibition; assay type: functional; set-up: scale not given: the % may be the effect or the level left; in short: as §5
Plenodomus lingam [18] = assay: Ratio of kcat to Km for Leptosphaeria maculans BoLm to ratio of kcat to Km for Leptosphaeria maculans BoLm with the deuterated substrate; details: tested as the 2H-labelled form
Plenodomus lingam [19] = assay: Activity of Leptosphaeria maculans BoLm at 0.05 to 2.8 mM
In short: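 Purified BOLm from 3-phenylindole-induced L. maculans BJ-125 cultures; substrate varied 0.05–2.8 mM with saturating PMS (1.0 mM) in 20 mM DEA pH 8.2, 1 mM DTT, 0.1% Triton X-100; 20 °C, 20 min; EtOAc extraction, HPLC-DAD quantitation of indole-3-carboxaldehyde against calibration curves; kcat, Km from saturation curves; four independent experiments.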

Plenodomus lingam [20] = assay: Inhibition of Leptosphaeria maculans BoLm assessed as conversion of brassinin to indole-3-carboxaldehyde at 0.30 mM; in short: as §4

Structure (SMILES): CSC(=S)NCc1c[nH]c2ccccc12
Activity (Plenodomus lingam [1]): 38%
Activity (Plenodomus lingam [2]): 106%
Activity (Plenodomus lingam [3]): 97%
Activity (Plenodomus lingam [4]): 103%
Activity (Plenodomus lingam [5]): 26%
kcat/Km (Plenodomus lingam [6]): 9900 M⁻¹ s⁻¹
Activity (Plenodomus lingam [7]): 17%
Activity (Plenodomus lingam [8]): 108%
Activity (Plenodomus lingam [9]): 111%
kcat (Plenodomus lingam [10]): 0.95 s⁻¹
kcat (Plenodomus lingam [10]; tested as the 2H-labelled form): 0.28 s⁻¹
Activity (Plenodomus lingam [11]): 95%
Activity (Plenodomus lingam [12]): 23%
Km (Plenodomus lingam [13]): 96 µM
Km (Plenodomus lingam [13]; tested as the 2H-labelled form): 151 µM and 94 µM and 96 µM
kcat (Plenodomus lingam [13]; tested as the 2H-labelled form): 0.84 s⁻¹ and 0.47 s⁻¹
Ratio (Plenodomus lingam [14]): 4

inhibition (Plenodomus lingam [15]): inactive
Structure (SMILES): CSC(N)=S
Activity (Plenodomus lingam [16]): 18%
Activity (Plenodomus lingam [17]): 18%

kcat/Km (Plenodomus lingam [6]): 9040 M⁻¹ s⁻¹
kcat/Km (Plenodomus lingam [6]; tested as the 2H-labelled form): 2300 M⁻¹ s⁻¹
Ratio (Plenodomus lingam [18]): 3.9
kcat (Plenodomus lingam [19]): 5.62 s⁻¹
kcat (Plenodomus lingam [19]; tested as the 2H-labelled form): 1.15 s⁻¹
Km (Plenodomus lingam [13]): 622 µM
Km (Plenodomus lingam [13]; tested as the 2H-labelled form): 501 µM
Structure (SMILES): COC(=O)NCc1c[nH]c2ccccc12

inhibition (Plenodomus lingam [20]): inactive
Structure (SMILES): O=Cc1c[nH]c2ccccc12
